From PubChem BioAssay
In the library only some 2.5% were active in any assay of this set; here they are far more common.
Diaph inh CS: diaphorase inhibition or chemical oxidation counter-screen | AID 1217 | 190,000 tested, 0.69% active | diaphorase resazurin-to-resorufin fluorescence, NADH, 16 min; bacterial (C. kluyveri) enzyme, not human | inhibition, % at 20 µM;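 active = primary screen inhibition at 20 µM above a set limit, cut at about 50% in these data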;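 also: plate controls were DMSO with full reaction for no effect and wells lacking NADH for full effect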
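Test system: diaphorase enzyme from Clostridium kluyveri; amount: diaphorase at 0.14 U/mL in enzyme working solution; detection: fluorescence of resorufin formed from resazurin, Ex 544/Em 590 nm; times: reaction incubation of 16 min at room temperature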
PMI activator: increases human mannose-6-phosphate isomerase activity. P34949. purified human PMI, coupled resazurin fluorescence, 20 min; active compounds read high; 1 = vehicle control, 0 substrate-free wells. activation factor at 20 µM. 190,000 tested, 0.005% active;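 active = activation factor of 2 or more at 20 µM, relative to plate controls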
FLuc inh counter: inhibits firefly luciferase, flagging false hits in luciferase inhibition screens. P08659. ATPLite firefly luciferase biochemical luminescence, 10 min. inhibition, % at 10 µM. 200,000 tested, 1.5% active. AID 1006;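 active = inhibition above about 50% when tested at 10 µM, limit read from the data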
Target sequence (P08659 whole entry, looked up): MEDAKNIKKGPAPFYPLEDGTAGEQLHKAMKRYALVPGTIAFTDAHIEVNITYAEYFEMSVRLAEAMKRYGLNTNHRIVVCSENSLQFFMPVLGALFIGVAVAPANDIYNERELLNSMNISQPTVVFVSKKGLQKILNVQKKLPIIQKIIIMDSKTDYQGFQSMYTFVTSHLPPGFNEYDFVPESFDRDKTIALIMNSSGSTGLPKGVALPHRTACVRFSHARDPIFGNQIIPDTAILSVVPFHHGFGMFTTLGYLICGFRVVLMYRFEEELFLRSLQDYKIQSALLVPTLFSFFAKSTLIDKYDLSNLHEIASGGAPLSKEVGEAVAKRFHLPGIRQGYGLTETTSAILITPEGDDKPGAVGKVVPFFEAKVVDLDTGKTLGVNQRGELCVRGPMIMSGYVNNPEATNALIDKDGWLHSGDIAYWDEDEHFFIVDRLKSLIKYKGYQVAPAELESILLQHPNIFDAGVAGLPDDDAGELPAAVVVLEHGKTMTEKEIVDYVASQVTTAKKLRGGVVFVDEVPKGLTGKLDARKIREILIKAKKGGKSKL
FLuc stim CS: affects firefly luciferase, flagging false hits in luciferase stimulation screens. activation factor at 10 µM. ATPlite luciferase biochemical, luminescence, 10 min; 0 = ATP-free wells, 1 = DMSO control. P08659. 200,000 tested, under 10 active;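 active = luciferase activation factor, scaled between plate controls, of at least 2 with compound at 10 µM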
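System: cell-free luciferase reagent; medium: PBS as buffer for the ATP substrate; doses: test compounds dosed from 2 mM stocks in 100% DMSO; incubation: 10 min, room temperature; measured by: luminescence from luciferase reaction; read-out: luciferase activation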
PMI act hi M6P: PMI (human) activation, high substrate. P34949. coupled PMI enzyme assay, resazurin fluorescence, 20 min; active compounds read high; 1 = untreated enzyme, 0 = substrate-free blank. activation factor at 20 µM. 190,000 tested, 0.34% active;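 active = activation factor of 2 or more at 20 µM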
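Test system – human PMI in coupled enzyme assay · Timing – 20 min incubation at room temperature · Detection – Diaphorase-driven resazurin-to-resorufin fluorescence, excitation 544, emission 590 nm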
Diaphorase act: activates diaphorase or chemically reduces, flagging diaphorase assay artifacts; Diaphorase/resazurin coupled assay, resorufin fluorescence, 16 min; active compounds read high; 1 = vehicle wells, 0 = NADH-free wells; activation factor at 20 µM; 190,000 tested, 0.005% active; AID 1229;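 active = diaphorase activity raised at least twofold by the compound at 20 µM; inactive = activation factor below 2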
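Assay system: bacterial diaphorase enzyme (C. kluyveri) / Input: enzyme 0.07 U/mL final / Medium: 50 mM HEPES pH 7.4 with 4.542 mM MgCl2, 0.005% Tween 20 / Doses: single compound dose of 20 µM, 1% DMSO final / Incubation: 16 min enzyme reaction, ambient temperature / Signal: fluorescence, excitation 544 nm and emission 590 nm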
* = called active by the depositor.

SMILES | Diaph inh CS | PMI activator | FLuc inh counter | FLuc stim CS | PMI act hi M6P | Diaphorase act
Oc1ccc(/C=N/N(Cc2ccccc2)c2ccccc2)c(O)c1O | 86.6* | 0.2 | -5.5 | 1.1 | 0.4 | 0.1
CC[n+]1oc(-c2ccccc2)cc1C | -1.1 | 1.1 | -3.5 | 1 | 1.1 | 1
Cc1nnc(Sc2cc(NCCO)c([N+](=O)[O-])c3nonc23)s1 | 39.7 | 1 | -5.4 | 1.1 | 0.8 | 0.6
Cc1cc(C)c2c(c1)C1C=CCC1C(c1ccc(S(=O)(=O)N3CCOCC3)cc1)N2 (configuration not stated) | 20.0 | 1.4 | -5.5 | 1.1 | 2.2* | 0.8
COc1cc(/C=C2/NC(=O)NC2=O)cc(Br)c1OCc1ccccc1 | -0.2 | 1 | -4.8 | 1 | 1.1 | 1
CCC/C=N/NC(=O)c1cc(-c2ccccc2)nc2ccccc12 | 14.1 | 1 | 4.0 | 1 | 1 | 0.9
CSc1nc(-c2ccccc2)[nH]c(=S)c1C(C)=O | 73.2* | 1 | -4.3 | 1 | 1.1 | 0.3
CCOC(=O)c1ccccc1NC(=O)c1ccc2nccnc2c1 | 54.9* | 1 | -5.9 | 1.1 | 0.8 | 0.5
COc1cc(-c2nc3ccccc3s2)ccc1O | 7.9 | 0.9 | 23.1 | 0.8 | 0.9 | 0.9
CCCc1ccc(-c2cc(C(=O)Nc3ccc([N+](=O)[O-])cn3)c3ccccc3n2)cc1 | 10.0 | 0.9 | 58.1* | 0.4 | 1 | 0.9
Cc1ccc2nc3sc(C(=O)NCc4ccco4)c(N)c3cc2c1 | 37.6 | 1 | 50.0* | 0.5 | 0.9 | 0.6
C=CCn1c(N/N=C/c2ccc(O)cc2)nc2ccccc2c1=O | 36.6 | 0.9 | 81.8* | 0.2 | 0.9 | 0.6
Cc1ccc2cc3c(N)c(C(=O)N4CCOCC4)sc3nc2c1 | 11.8 | 1.2 | 37.0 | 0.6 | 1.2 | 0.9
COc1ccc(/C=C2\CC/C(=C\c3ccc(OC)c(OC)c3)C2=O)cc1OC | 20.0 | 0.7 | 66.4* | 0.3 | 0.8 | 0.8
CCN(CC)c1ccc(CN2CCCCCC2)cc1 | -1.8 | 1 | -1.9 | 1 | 0.9 | 1
CC(C)c1ccc(C(=O)NN2C(=O)C3CCCCC3C2=O)cc1 (configuration not stated) | 4.3 | 1.1 | 79.6* | 0.2 | 1.1 | 1
O=C(Nc1ccc(N2CCCCC2)c(Cl)c1)c1ncn[nH]1 | 0.8 | 1 | 56.6* | 0.4 | 1 | 1
O=C(Cc1ncc(C(F)(F)F)cc1Cl)NCCc1ccccn1 | 6.8 | 1 | -6.0 | 1.1 | 1 | 0.9
CC(C)(C)n1cnc(C(N)=O)c1N | 16.3 | 1.1 | -2.8 | 1 | 1 | 0.8
Cc1ccc(C)c(-c2nc3cc(N)ccc3o2)c1 | 20.0 | 0.7 | 3.5 | 1 | 0.8 | 0.8
O=C(O)CCNC(=O)/C(=C/C=C/c1ccccc1)NC(=O)c1ccccc1 | 1.2 | 1 | 0.8 | 1 | 1 | 1
O=[N+]([O-])c1cc(O)c2ncccc2c1 | 52.1* | 0.8 | -1.2 | 1 | 0.5 | 0.5
CCCCCCc1nnc(N)s1 | 4.7 | 1.1 | -5.6 | 1.1 | 1.1 | 1
O=C(Nc1ccc(N2CCCCC2)cc1)c1ccc2c(c1)OCCO2 | 14.4 | 1 | 64.8* | 0.4 | 0.9 | 0.9
O=C(c1ccccc1Br)N1CCn2c1nc1ccccc12 | -4.0 | 1.1 | 1.3 | 1 | 1 | 1
SMILES | Diaph inh CS | PMI activator | FLuc inh counter | FLuc stim CS | PMI act hi M6P | Diaphorase act
COc1ccc(Nc2nc3c([nH]2)c(=O)[nH]c(=O)n3C)cc1 | 7.8 | 0.9 | 1.9 | 1 | 0.9 | 0.9
N#Cc1c(-c2cccs2)nc(SCC(=O)c2cccs2)[nH]c1=O | 65.2* | 0.9 | -7.6 | 1.1 | 1 | 0.3
Cc1ccc(C2=NN=C(NC(=O)CSc3nncn3C)SC2)cc1 | 27.8 | 0.9 | 85.5* | 0.1 | 1.1 | 0.7
Clc1ccc(-c2cn3cc(Br)ccc3n2)cc1Cl | -5.3 | 1.1 | 53.4* | 0.5 | 1.2 | 1.1
Cc1cc(O)c(C=Nc2ccc(Cl)cn2)c(=O)o1 | 9.7 | 1.3 | -2.1 | 1 | 1.6 | 0.9
Cc1ccnc(NC(=O)/C=C/c2ccccc2[N+](=O)[O-])c1 | 14.4 | 0.8 | 72.7* | 0.3 | 0.7 | 0.9
